Reference: ChEMBL document CHEMBL1275242, “Antifungal susceptibility profile of human-pathogenic species of Lichtheimia” (2010)
≈ marks a conversion by molar mass, not a printed value. Numbered stars: 1 amine (or outer) side, 2 acyl side, 3 side chain; on linkers, the order of the positions; unused ones are H or OH. Bridge positions count the residues as written; N and C are the ends. Square brackets hold non-standard residues; d marks the D form. Peptide text beside a SMILES is read from it. * marks the point of attachment. hTyr(3S-OH,4S-OH,3'-OSO3H) = N[C@H](C(=O)O)[C@H](O)[C@@H](O)c1ccc(O)c(OS(=O)(=O)O)c1; pTerphenylCO(4''-OnC5H11) = CCCCCOc1ccc(-c2ccc(-c3ccc(C(=O)*)cc3)cc2)cc1; Orn(4R-OH,5R-OH) = O=C([C@H](C[C@@H](O)[C@@H](O)N[*:3])N[*:1])[*:2]; hTyr(3S-OH,4S-OH) = N[C@H](C(=O)O)[C@H](O)[C@@H](O)c1ccc(O)cc1; Pro(3S-OH,4S-Me) = C[C@H]1CN[C@H](C(=O)O)[C@H]1O; X1 = CCCCCOc1ccc(-c2cc(-c3ccc(C(=O)*)cc3)no2)cc1; Gln(3R-OH) = NC(=O)C[C@@H](O)[C@H](N)C(=O)O; Hyp = O=C(O)[C@@H]1C[C@@H](O)CN1

What was measured:
Type in all cases: functional
[1] = Antifungal activity against Lichtheimia ramosa clinical isolate after 48 hrs by EUCAST method
How it was run: (§1)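 EUCAST broth microdilution, with spore inoculum counted in a hematocytometer. Final drug concentrations were 16 to 0.03 or 8 to 0.015 mg/liter depending on agent. Plates were incubated at 35°C in humid air and read visually with a mirror at 24 and 48 h. Endpoint was complete visual growth inhibition, except for echinocandins, where it was MEC (altered hyphal morphology versus growth control). Aspergillus QC strains were included.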

Lichtheimia corymbifera [2] = assay: Antifungal activity against Lichtheimia corymbifera clinical isolate after 24 hrs by EUCAST method; how it was run: as §1
[3] = Antifungal activity against Lichtheimia ornata clinical isolate after 24 hrs by EUCAST method; how it was run: as §1
[4] = Antifungal activity against Lichtheimia ornata clinical isolate after 48 hrs by EUCAST method; how it was run: as §1
[5] = Antifungal activity against Lichtheimia ramosa clinical isolate after 24 hrs by EUCAST method; how it was run: as §1
Lichtheimia corymbifera [6] = assay: Antifungal activity against Lichtheimia corymbifera clinical isolate after 48 hrs by EUCAST method; how it was run: as §1

SMILES	MIC [1] [µg/mL]	MIC (Lichtheimia corymbifera [2]) [µg/mL]	MIC [3] [µg/mL]	MIC [4] [µg/mL]	MIC [5] [µg/mL]	MIC (Lichtheimia corymbifera [6]) [µg/mL]
C[C@@H]1[C@H](O)[C@@H](C)/C=C/C=C/C=C/C=C/C=C/C=C/C=C/[C@H](O[C@@H]2O[C@H](C)[C@@H](O)[C@H](N)[C@@H]2O)C[C@@H]2O[C@](O)(C[C@@H](O)C[C@@H](O)[C@H](O)CC[C@@H](O)C[C@@H](O)CC(=O)O[C@H]1C)C[C@H](O)[C@H]2C(=O)O [AMPHOTERICIN B]	0.14 (≈ 0.152 µM)	0.07 (≈ 0.0758 µM)	0.12 (≈ 0.13 µM)	0.12 (≈ 0.13 µM)	0.08 (≈ 0.0866 µM)	0.14 (≈ 0.152 µM)
CCCCCOc1ccc(-c2ccc(-c3ccc(C(=O)N[C@H]4C[C@@H](O)[C@@H](O)NC(=O)[C@@H]5[C@@H](O)[C@@H](C)CN5C(=O)[C@H]([C@@H](C)O)NC(=O)[C@H]([C@H](O)[C@@H](O)c5ccc(O)cc5)NC(=O)[C@@H]5C[C@@H](O)CN5C(=O)[C@H]([C@@H](C)O)NC4=O)cc3)cc2)cc1 [ANIDULAFUNGIN] ({pTerphenylCO(4''-OnC5H11)}-[Orn(4R-OH,5R-OH)]T[Hyp][hTyr(3S-OH,4S-OH)]T[Pro(3S-OH,4S-Me)]; lactam 1-C)	5.15 (≈ 4.52 µM)	1.99 (≈ 1.75 µM)	4 (≈ 3.51 µM)	32 (≈ 28.1 µM)	3.58 (≈ 3.14 µM)	10.8 (≈ 9.48 µM)
CC[C@H](C)C[C@H](C)CCCCCCCCC(=O)N[C@H]1C[C@@H](O)[C@@H](NCCN)NC(=O)[C@@H]2[C@@H](O)CCN2C(=O)[C@H]([C@H](O)CCN)NC(=O)[C@H]([C@H](O)[C@@H](O)c2ccc(O)cc2)NC(=O)[C@@H]2C[C@@H](O)CN2C(=O)[C@H]([C@@H](C)O)NC1=O [CASPOFUNGIN]	21.4 (≈ 19.6 µM)	9.27 (≈ 8.48 µM)	32 (≈ 29.3 µM)	32 (≈ 29.3 µM)	11 (≈ 10.1 µM)	10 (≈ 9.16 µM)
CCC(C)n1ncn(-c2ccc(N3CCN(c4ccc(OCC5COC(Cn6cncn6)(c6ccc(Cl)cc6Cl)O5)cc4)CC3)cc2)c1=O (centres undefined) [ITRACONAZOLE]	2.38 (≈ 3.37 µM)	0.62 (≈ 0.879 µM)	0.5 (≈ 0.709 µM)	1 (≈ 1.42 µM)	0.92 (≈ 1.3 µM)	1.03 (≈ 1.46 µM)
CCCCCOc1ccc(-c2cc(-c3ccc(C(=O)N[C@H]4C[C@@H](O)[C@@H](O)NC(=O)[C@@H]5[C@@H](O)[C@@H](C)CN5C(=O)[C@H]([C@H](O)CC(N)=O)NC(=O)[C@H]([C@H](O)[C@@H](O)c5ccc(O)c(OS(=O)(=O)O)c5)NC(=O)[C@@H]5C[C@@H](O)CN5C(=O)[C@H]([C@@H](C)O)NC4=O)cc3)no2)cc1 [MICAFUNGIN] (X1-[Orn(4R-OH,5R-OH)]T[Hyp][hTyr(3S-OH,4S-OH,3'-OSO3H)][Gln(3R-OH)][Pro(3S-OH,4S-Me)]; lactam 1-C)	21.4 (≈ 16.8 µM)	8.92 (≈ 7.02 µM)	32 (≈ 25.2 µM)	32 (≈ 25.2 µM)	6.85 (≈ 5.39 µM)	12.6 (≈ 9.95 µM)
CC[C@@H]([C@H](C)O)n1ncn(-c2ccc(N3CCN(c4ccc(OC[C@@H]5CO[C@@](Cn6cncn6)(c6ccc(F)cc6F)C5)cc4)CC3)cc2)c1=O [POSACONAZOLE]	0.69 (≈ 0.985 µM)	0.37 (≈ 0.528 µM)	0.25 (≈ 0.357 µM)	0.25 (≈ 0.357 µM)	0.32 (≈ 0.457 µM)	0.58 (≈ 0.828 µM)
C[C@@H](c1nc(-c2ccc(C#N)cc2)cs1)[C@](O)(Cn1cncn1)c1ccc(F)cc1F [RAVUCONAZOLE]	3.42 (≈ 7.82 µM)	1.34 (≈ 3.06 µM)	1 (≈ 2.29 µM)	2 (≈ 4.57 µM)	1.44 (≈ 3.29 µM)	1.86 (≈ 4.25 µM)
CN(C/C=C/C#CC(C)(C)C)Cc1cccc2ccccc12 [TERBINAFINE]	1 (≈ 3.43 µM)	0.48 (≈ 1.65 µM)	0.25 (≈ 0.858 µM)	0.5 (≈ 1.72 µM)	0.56 (≈ 1.92 µM)	0.75 (≈ 2.57 µM)
C[C@@H](c1ncncc1F)[C@](O)(Cn1cncn1)c1ccc(F)cc1F [VORICONAZOLE]	15.1 (≈ 43.1 µM)	11.1 (≈ 31.8 µM)	16 (≈ 45.8 µM)	16 (≈ 45.8 µM)	12.6 (≈ 36 µM)	11.5 (≈ 33 µM)
